Experimental data from publication PMC7132253 (Proceedings of the National Academy of Sciences of the …, 2020).
Residue numbers refer to the chain shown, from its start. Names and notes keep the numbering of the source. Blank lines part the entries; values can stand above or below the molecule they belong to.

Legend:
[1] = target: T1, WT mIL-2 (Mus musculus, UniProt P04351); assay: NMR titration with line shape analysis; format: binding
T1 sequence (P04351 21-169): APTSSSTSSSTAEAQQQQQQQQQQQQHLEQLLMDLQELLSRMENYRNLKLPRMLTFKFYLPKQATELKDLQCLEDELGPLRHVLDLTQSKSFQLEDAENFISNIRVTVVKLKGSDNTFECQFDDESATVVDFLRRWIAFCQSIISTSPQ
How it was run: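 Kd derived by line-shape analysis (TITAN) of fast-exchange shifts of the V129γ2 and L133δ2 methyl peaks. Errors propagated from spectral signal-to-noise.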

[2] = target: JES6-1; assay: Isothermal titration calorimetry of mIL-2 into JES6-1; format: binding; conditions: ITC
[3] = tested on: IL-2Rα+ mouse CTLL-2 cells; assay: STAT5 phosphorylation; format: cell-based; conditions: IL-2Rα+ CTLL-2 cells
[4] = target: wild-type mouse interleukin-2 (mouse, UniProt P04351); assay: ITC

Kd [1]: 39400 ± 5500 nM
Molecule: COC(=O)[C@H](Cc1ccc(C#Cc2ccccc2)cc1)NC(=O)C[C@H]1CCCN(C(=N)N)C1 [Ro 26-4550]

Kd ([2]; 20 °C, 20 mM phosphate pH 7.2, 150 mM NaCl): 2 nM
B1: WT mIL-2: wild-type mouse interleukin-2 (amino acids 1-149), recombinant, expressed in E. coli (protein, UniProt P04351 21-169, looked up)
Interleukin-2: T1 sequence (P04351 21-169)

decrease in binding affinity relative to WT mIL-2 [2]: 1,000 fold
B2: R52A mIL-2: designed point mutant R52A of mouse IL-2 that eliminates all C-capping interactions (protein)
chain: T1 sequence (P04351 21-169) with R52A
effect of JES6-1 on mIL-2-mediated STAT5 activation [3]: independent of JES6-1

Kd [4]: 2 nM
dH [4]: 12.7 kcal⋅mol^−1
B3: JES6-1 anti-mouse IL-2 monoclonal antibody (antibody, V domains shown)
VH: EIQLQQSGPELRRPGSSVKLSCKASGYNITDYLIHWVRHRPEHGLEWIGWIDPEDGETRYAQKFQSKATLTADTSSNAAYMQLSSLTPEDTATYFCARSLDSTYIYPFAYWGQGTLVTVSS
VL: DIVMTQSPFSLAVSEGEMVTINCKSSQSLLSSGNQKNYLAWYQQKPGQSPKLLIYYASTGQSGVPDRFIGSGSGTDFTLTISDVQAEDLADYYCLQHYISPPTFGAGTKLELK
effect of JES6-1 on mIL-2-mediated STAT5 activation [3]: fivefold reduced
